{"source": "ChEMBL document CHEMBL1250472", "about": "“\"Clicked\" bivalent ligands containing curcumin and cholesterol as multifunctional abeta oligomerization inhibitors: design, synthesis, and biological characterization” (J Med Chem, 2010)", "key": {"[1]": {"target": "Amyloid-beta precursor protein (Homo sapiens) (UniProt P05067)", "sequence (P05067 whole entry)": "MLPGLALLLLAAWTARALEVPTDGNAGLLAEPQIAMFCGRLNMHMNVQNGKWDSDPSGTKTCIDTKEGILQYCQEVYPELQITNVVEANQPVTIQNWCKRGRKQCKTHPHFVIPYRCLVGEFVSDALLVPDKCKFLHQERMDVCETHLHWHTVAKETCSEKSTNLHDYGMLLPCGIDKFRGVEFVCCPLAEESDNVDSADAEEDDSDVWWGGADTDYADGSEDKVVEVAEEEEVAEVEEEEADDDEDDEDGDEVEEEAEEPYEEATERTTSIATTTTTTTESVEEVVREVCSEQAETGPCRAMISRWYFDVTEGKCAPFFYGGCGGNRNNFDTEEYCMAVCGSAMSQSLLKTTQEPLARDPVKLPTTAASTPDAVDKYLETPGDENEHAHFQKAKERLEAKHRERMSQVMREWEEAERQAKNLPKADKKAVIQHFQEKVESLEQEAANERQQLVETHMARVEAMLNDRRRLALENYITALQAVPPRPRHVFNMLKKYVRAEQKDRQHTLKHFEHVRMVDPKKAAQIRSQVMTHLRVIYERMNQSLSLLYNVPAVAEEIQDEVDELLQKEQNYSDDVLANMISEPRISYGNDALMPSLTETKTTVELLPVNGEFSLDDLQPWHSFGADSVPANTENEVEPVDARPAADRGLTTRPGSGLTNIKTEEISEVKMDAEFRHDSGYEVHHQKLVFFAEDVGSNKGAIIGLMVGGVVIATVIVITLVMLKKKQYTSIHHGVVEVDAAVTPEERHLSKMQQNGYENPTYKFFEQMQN", "assay": "Inhibition of APP expressed in human MC65 cells assessed as inhibition of amyloid beta oligomer formation at 10 uM by Western blotting after removal of tetracycline"}, "[2]": {"assay": "Cytotoxicity against human MC65 cells after 72 hrs", "details": "mc65, 72 h"}, "[3]": {"target": "Amyloid-beta precursor protein (Homo sapiens) (UniProt P05067)", "assay": "Inhibition of APP expressed in human MC65 cells assessed as inhibition of amyloid beta 42 oligomerization by transmission electron microscopy", "type": "cell-based"}, "[4]": {"assay": "Cellular uptake in human MC65 cells after 24 hrs by immunocytometry", "type": "ADME, cell-based", "details": "mc65, 24 h", "summary_of_the_method": "(§1)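 MC65 cells exposed to compound (10 μM) for 24 h, fixed in 4% paraformaldehyde, permeabilized with 0.1% Triton X-100, DAPI-stained. Compound's own fluorescence located by confocal microscopy (excitation 355 and 494 nm). 1.0 μm optical sections through the cell depth, projected into a composite image.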"}, "MC65 [5]": {"system": "MC65", "assay": "Antioxidant activity in human MC65 cells assessed as decrease in oxidative stress by DCFH-DA assay", "type": "functional, cell-based", "summary_of_the_method": "(§2)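 MC65 cells, 4 × 10^4/well, grown 24 h, then exposed to compounds in Opti-MEM with or without TC for 24 h (blanks with compound only). DCFH-DA loaded at 25 μM final for 30 min at 37 °C, medium replaced, fluorescence read at 485/530 nm. Expressed as % of parallel -TC cultures, n = 5.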"}, "MC65 [6]": {"system": "MC65", "assay": "Antioxidant activity in human MC65 cells assessed as decrease in lipid peroxidation by DCFH-DA assay", "type": "functional, cell-based", "details": "in the assay text read “intracellular oxidative stress” for “lipid peroxidation”", "summary_of_the_method": "as §2"}, "SH-SY5Y [7]": {"system": "SH-SY5Y", "assay": "Cytotoxicity against human SH-SY5Y cells after 48 hrs"}, "MC65 [8]": {"system": "MC65", "assay": "Cytoprotective activity against amyloid-beta oligomer-induced cytotoxicity in human MC65 cells after 72 hrs"}, "SH-SY5Y [9]": {"system": "SH-SY5Y", "assay": "Cytoprotective activity against amyloid-beta oligomer-induced cytotoxicity in human SH-SY5Y cells at 16 uM after 48 hrs"}, "SH-SY5Y [10]": {"system": "SH-SY5Y", "assay": "Cytoprotective activity against amyloid-beta oligomer-induced cytotoxicity in human SH-SY5Y cells at 2 to 8 uM after 48 hrs"}, "[11]": {"target": "Amyloid-beta precursor protein (Homo sapiens) (UniProt P05067)", "assay": "Inhibition of APP expressed in human MC65 cells assessed as inhibition of amyloid beta oligomer formation at 10 uM by Western blotting", "type": "cell-based", "summary_of_the_method": "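MC65 cells, 1 × 10^6/well, exposed to compounds (10 μM) in Opti-MEM with or without TC for 24 h. Lysates (10 μg protein) run on 10-20% tris-tricine SDS-PAGE and blotted with 6E10 (1:2000), HRP secondary, chemiluminescence. Three independent experiments.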"}, "MC65 [12]": {"system": "MC65", "assay": "Binding affinity to amyloid beta expressed in human MC65 cells after 24 hrs by immunocytometry", "type": "cell-based", "summary_of_the_method": "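MC65 cells, 1 × 10^4/well, given compounds (10 μM) right after TC removal, 24 h. Surface stained with Alexa 488-CTX-B on ice, then fixed in 4% paraformaldehyde and permeabilized with Triton X-100. Stained with A11 oligomer antibody plus Alexa 568 secondary, DAPI counterstain. Confocal imaging; red puncta per cell averaged over five areas.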"}, "MC65 [13]": {"system": "MC65", "assay": "Binding affinity to cell membrane/lipid raft of human MC65 cells after 24 hrs by immunocytometry", "type": "cell-based", "summary_of_the_method": "as §1"}, "Spleen": {"system": "Spleen", "assay": "Toxicity against mouse spleen after 24 hrs", "type": "tissue-based", "details": "in vitro"}, "[14]": {"assay": "Apparent permeability from apical to basolateral side of human Caco-2 cells", "type": "ADME, cell-based", "summary_of_the_method": "(§3)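 Caco-2 cells, passages 30-50, grown 21 days on transwell inserts to confluence; TEER >400 ohm·cm² and lucifer yellow permeability <1 × 10^-6 cm/s. Compound at 10 μM added apical or basolateral in HBSS, 37 °C with shaking. Sampling at 30, 60, 120 min, HPLC with fluorescence detection. Permeability calculated by Fick's law; efflux ratio is B-A/A-B.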"}, "[15]": {"assay": "Apparent permeability from basolateral to apical side of human Caco-2 cells", "type": "ADME, cell-based", "summary_of_the_method": "as §3"}, "[16]": {"assay": "Cytotoxicity against mouse NK cells after 24 hrs"}, "SH-SY5Y [17]": {"system": "SH-SY5Y", "assay": "Cytoprotective activity against amyloid-beta oligomer-induced cytotoxicity in human SH-SY5Y cells after 48 hrs"}}, "note": "Calls of active or inactive are those of the source. No cut-off for these calls is given here."}
{"smiles": "COc1cc(/C=C/C(=O)/C(Cc2cn(CCCCNC(=O)CCNC(=O)CO[C@H]3CC[C@@]4(C)C(=CC[C@H]5[C@@H]6CC[C@H]([C@H](C)CCCC(C)C)[C@@]6(C)CC[C@@H]54)C3)nn2)=C(O)/C=C/c2ccc(O)c(OC)c2)ccc1O", "values": [{"measurement": "inhibition", "setting": "[1]", "result": "Active"}]}
{"smiles": "COc1cc(/C=C/C(=O)/C=C(O)/C=C/c2ccc(OCc3cn(CCCCCCNC(=O)CO[C@H]4CC[C@@]5(C)C(=CC[C@H]6[C@@H]7CC[C@H]([C@H](C)CCCC(C)C)[C@@]7(C)CC[C@@H]65)C4)nn3)c(OC)c2)ccc1O", "values": [{"measurement": "inhibition", "setting": "[1]", "result": "inactive"}]}
{"smiles": "COc1cc(/C=C/C(=O)/C=C(O)/C=C/c2ccc(OCc3cn(CCCCCCNC(=O)CCNC(=O)CCNC(=O)CO[C@H]4CC[C@@]5(C)C(=CC[C@H]6[C@@H]7CC[C@H]([C@H](C)CCCC(C)C)[C@@]7(C)CC[C@@H]65)C4)nn3)c(OC)c2)ccc1O", "values": [{"measurement": "Activity", "setting": "[2]", "result": "Non-toxic"}]}
{"smiles": "COc1cc(/C=C/C(=O)CC(=O)/C=C/c2ccc(O)c(OC)c2)ccc1O", "note": "[CURCUMIN]", "values": [{"measurement": "inhibition", "setting": "[3]", "result": "Active"}, {"measurement": "Drug uptake", "setting": "[4]", "result": "Active"}, {"measurement": "Activity", "setting": "MC65 [5]", "result": "Active"}, {"measurement": "Activity", "setting": "MC65 [6]", "result": "Active"}, {"measurement": "Activity", "setting": "SH-SY5Y [7]", "result": "Toxic"}, {"measurement": "Activity", "setting": "MC65 [8]", "result": "Active"}, {"measurement": "Activity", "setting": "SH-SY5Y [9]", "result": "inactive"}, {"measurement": "Activity", "setting": "SH-SY5Y [10]", "result": "Active"}, {"measurement": "inhibition", "setting": "[1]", "result": "inactive"}]}
{"smiles": "COc1cc(/C=C/C(=O)/C(Cc2cn(CCCCNC(=O)CO[C@H]3CC[C@@]4(C)C(=CC[C@H]5[C@@H]6CC[C@H]([C@H](C)CCCC(C)C)[C@@]6(C)CC[C@@H]54)C3)nn2)=C(O)/C=C/c2ccc(O)c(OC)c2)ccc1O", "values": [{"measurement": "inhibition", "setting": "[1]", "result": "inactive"}]}
{"smiles": "COc1cc(/C=C/C(=O)/C=C(O)/C=C/c2ccc(OCc3cn(CCCCNC(=O)CO[C@H]4CC[C@@]5(C)C(=CC[C@H]6[C@@H]7CC[C@H]([C@H](C)CCCC(C)C)[C@@]7(C)CC[C@@H]65)C4)nn3)c(OC)c2)ccc1O", "values": [{"measurement": "inhibition", "setting": "[1]", "result": "inactive"}]}
{"smiles": "COc1cc(/C=C/C(=O)/C=C(O)/C=C/c2ccc(OCc3cn(CCCCNC(=O)CCNC(=O)CCNC(=O)CO[C@H]4CC[C@@]5(C)C(=CC[C@H]6[C@@H]7CC[C@H]([C@H](C)CCCC(C)C)[C@@]7(C)CC[C@@H]65)C4)nn3)c(OC)c2)ccc1O", "values": [{"measurement": "inhibition", "setting": "[1]", "result": "Active"}]}
{"smiles": "COc1cc(/C=C/C(=O)/C(Cc2cn(CCCCCCNC(=O)CCNC(=O)CO[C@H]3CC[C@@]4(C)C(=CC[C@H]5[C@@H]6CC[C@H]([C@H](C)CCCC(C)C)[C@@]6(C)CC[C@@H]54)C3)nn2)=C(O)/C=C/c2ccc(O)c(OC)c2)ccc1O", "values": [{"measurement": "Activity", "setting": "[2]", "result": "Non-toxic"}, {"measurement": "inhibition", "setting": "[1]", "result": "Active"}]}
{"smiles": "COc1cc(/C=C/C(=O)/C=C(O)/C=C/c2ccc(OCc3cn(CCCCCCNC(=O)CCNC(=O)CO[C@H]4CC[C@@]5(C)C(=CC[C@H]6[C@@H]7CC[C@H]([C@H](C)CCCC(C)C)[C@@]7(C)CC[C@@H]65)C4)nn3)c(OC)c2)ccc1O", "values": [{"measurement": "inhibition", "setting": "[1]", "result": "Active"}]}
{"smiles": "COc1cc(/C=C/C(=O)/C(Cc2cn(CCCCNC(=O)CCNC(=O)CCNC(=O)CO[C@H]3CC[C@@]4(C)C(=CC[C@H]5[C@@H]6CC[C@H]([C@H](C)CCCC(C)C)[C@@]6(C)CC[C@@H]54)C3)nn2)=C(O)/C=C/c2ccc(O)c(OC)c2)ccc1O", "values": [{"measurement": "inhibition", "setting": "[1]", "result": "Active"}]}
{"smiles": "CCCCNC(=O)CCC(=O)NCCCCCCn1cc(C/C(C(=O)/C=C/c2ccc(O)c(OC)c2)=C(O)\\C=C\\c2ccc(O)c(OC)c2)nn1", "values": [{"measurement": "inhibition", "setting": "[1]", "result": "inactive"}]}
{"smiles": "COc1cc(/C=C/C(=O)/C=C(O)/C=C/c2ccc(OCc3cn(CCCCNC(=O)CCNC(=O)CO[C@H]4CC[C@@]5(C)C(=CC[C@H]6[C@@H]7CC[C@H]([C@H](C)CCCC(C)C)[C@@]7(C)CC[C@@H]65)C4)nn3)c(OC)c2)ccc1O", "values": [{"measurement": "inhibition", "setting": "[1]", "result": "Active"}]}
{"smiles": "COc1cc(/C=C/C(=O)/C(Cc2cn(CCCCCCNC(=O)CO[C@H]3CC[C@@]4(C)C(=CC[C@H]5[C@@H]6CC[C@H]([C@H](C)CCCC(C)C)[C@@]6(C)CC[C@@H]54)C3)nn2)=C(O)/C=C/c2ccc(O)c(OC)c2)ccc1O", "values": [{"measurement": "inhibition", "setting": "[1]", "result": "inactive"}]}
{"smiles": "COc1cc(/C=C/C(=O)/C(Cc2cn(CCCCCCNC(=O)CCNC(=O)CCNC(=O)CO[C@H]3CC[C@@]4(C)C(=CC[C@H]5[C@@H]6CC[C@H]([C@H](C)CCCC(C)C)[C@@]6(C)CC[C@@H]54)C3)nn2)=C(O)/C=C/c2ccc(O)c(OC)c2)ccc1O", "values": [{"measurement": "inhibition", "setting": "[11]", "result": "Active"}, {"measurement": "inhibition", "setting": "[3]", "result": "Active"}, {"measurement": "Activity", "setting": "MC65 [12]", "result": "inactive"}, {"measurement": "Activity", "setting": "MC65 [13]", "result": "Active"}, {"measurement": "Activity", "setting": "Spleen", "result": "Toxic"}, {"measurement": "Activity", "setting": "MC65 [5]", "result": "Active"}, {"measurement": "Papp A→B", "setting": "[14]", "result": 7.1, "unit": "×10⁻⁶ cm/s"}, {"measurement": "Papp B→A", "setting": "[15]", "result": 4.7, "unit": "×10⁻⁶ cm/s"}, {"measurement": "Activity", "setting": "[16]", "result": "Non-toxic"}, {"measurement": "Activity", "setting": "MC65 [8]", "result": "Dose-dependent effect"}, {"measurement": "Activity", "setting": "SH-SY5Y [17]", "result": "Active"}, {"measurement": "inhibition", "setting": "[1]", "result": "Active"}]}
{"smiles": "CCCCNC(=O)CCC(=O)NCCCCCCn1cc(COc2ccc(/C=C/C(O)=C/C(=O)/C=C/c3ccc(O)c(OC)c3)cc2OC)nn1", "values": [{"measurement": "inhibition", "setting": "[1]", "result": "inactive"}]}
